5 compounds from ChEMBL document CHEMBL1781932 (J Med Chem, 2011) can be followed below.

≈ marks a conversion by molar mass, not a printed value. Some results are limits rather than exact numbers.

The test system of data set [1] is Staphylococcus aureus. Description: Antimicrobial activity against tetracycline-susceptible Staphylococcus aureus Smith isolate 100 infected in iv dosed mouse systemic infection model assessed as survival of mouse administered 60 mins post infection measured up to 48 hrs. Type of data set: functional. Particulars: Smith isolate 100, iv, read-out: PD50. In short, it runs like this: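 Mouse septicemia model with S. aureus ATCC 13709 mixed with 5% mucin, given intraperitoneally at 2.1×10^6 cfu/mouse. Compound was dosed intravenously 60 min after infection at 0.3–30 mg/kg in sterile water, 6 mice/dose group, with untreated infection controls. Survival was followed over 48 h. PD50 was derived by Probit analysis with 95% CI.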

Data set [2] in a line: Clearance in Sprague-Dawley rat at 1 mg/kg, iv administered as single dose measured after 24 to 48 hrs. It counts as ADME, organism-based. On the set-up: dose 1 mg/kg, route intravenous. Particulars: in vivo. In short, it runs like this:
(§1)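 Sprague-Dawley rats (n = 3) were fasted overnight (minimum 12 h) and given a single dose, iv 1 mg/kg or oral 10 mg/kg, in sterile water. Samples were taken over 24–48 h. PK parameters came from noncompartmental analysis.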

Data set [3] can be described thus: AUC (0 to infinity) in Sprague-Dawley rat at 1 mg/kg, iv administered as single dose measured after 24 to 48 hrs. It counts as ADME, organism-based. On the set-up: time infinity, dose 1 mg/kg, route intravenous. Particulars: plasma. In short, it runs like this: as §1
Data set [4] has as its system Klebsiella pneumoniae. Description: Antimicrobial activity against tetracycline-resistant Klebsiella pneumoniae isolate 153 harboring tetA gene by CLSI dilution method. It counts as functional.
Data set [5] relates to Enterococcus faecalis. Put plainly: Antimicrobial activity against tetracycline-resistant Enterococcus faecalis isolate 159 harboring […] gene by CLSI dilution method. Type of data set: functional.
In data set [6] the test system is Escherichia coli. Put plainly: Antimicrobial activity against tetracycline-resistant Escherichia coli isolate 155 harboring tetA gene by CLSI dilution method. It counts as functional.
Data set [7] in a line: Apparent volume of distribution in Sprague-Dawley rat at 1 mg/kg, iv administered as single dose measured after 24 to 48 hrs. Particulars: in vivo.
Data set [8] deals with Staphylococcus aureus. Put plainly: Antimicrobial activity against methicillin-, tetracycline-resistant Staphylococcus aureus isolate 161 harboring tetM gene by CLSI dilution method. It counts as functional.
A short description of data set [9]: Cmax in Sprague-Dawley rat at 1 mg/kg, iv administered as single dose measured after 24 to 48 hrs. It counts as ADME, organism-based. Particulars: in vivo. On the set-up: dose 1 mg/kg, route intravenous. In short, it runs like this:
as §1

For data set [10], the system named is Rattus norvegicus. Description: Oral bioavailability in Sprague-Dawley rat at 10 mg/kg administered as single dose. It counts as ADME, organism-based. Particulars: in vivo. In short, it runs like this: as §1
Data set [11] deals with Streptococcus pneumoniae. Description: Antimicrobial activity against tetracycline-susceptible Streptococcus pneumoniae isolate 106 by CLSI dilution method. Type of data set: functional. In short, it runs like this: (§2)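 Broth microdilution per CLSI in fresh cation-adjusted Mueller Hinton broth, kept at 4 °C before testing, with defibrinated horse blood added as appropriate. Strains were from ATCC. MIC in µg/mL. Runs were accepted when comparator antibiotics against ATCC quality-control strains fell within recommended ranges.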

Data set [12] concerns Acinetobacter baumannii. Put plainly: Antimicrobial activity against tetracycline-susceptible Acinetobacter baumannii isolate 110 by CLSI dilution method. It counts as functional. In short, it runs like this:
as §2

The subject of data set [13] is Staphylococcus aureus. Put plainly: Antimicrobial activity against tetracycline-susceptible Staphylococcus aureus Smith isolate 100 infected in po dosed mouse systemic infection model assessed as survival of mouse administered 60 mins post infection measured after 48 hrs. Particulars: Smith isolate 100, po, read-out: PD50. It counts as functional. In short, it runs like this:
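Mouse septicemia model with S. aureus ATCC 13709 in 5% mucin, inoculated intraperitoneally at 2.1×10^6 cfu/mouse. Oral gavage dosing began 60 min post-infection at 0.3–30 mg/kg in sterile water, 6 mice/dose group, with untreated infection controls. Survival was assessed over 48 h. PD50 was obtained by Probit analysis with 95% CI.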

In data set [14] the test system is Staphylococcus aureus. Description: Antimicrobial activity against tetracycline-susceptible Staphylococcus aureus isolate 101 by CLSI dilution method. It counts as functional.
The test system of data set [15] is Escherichia coli. Description: Antimicrobial activity against tetracycline-susceptible Escherichia coli isolate 107 by CLSI dilution method. Type of data set: functional. In short, it runs like this:
as §2

Data set [16] concerns Enterococcus faecalis. Description: Antimicrobial activity against tetracycline-susceptible Enterococcus faecalis isolate 103 by CLSI dilution method. Type of data set: functional. In short, it runs like this: as §2
For data set [17], the system named is Staphylococcus aureus. Put plainly: Antimicrobial activity against tetracycline-resistant Staphylococcus aureus isolate 158 harboring tetK gene by CLSI dilution method. Type of data set: functional.
The nature of data set [18]: Elimination half life in Sprague-Dawley rat at 1 mg/kg, iv administered as single dose. It counts as ADME, organism-based. On the set-up: dose 1 mg/kg, route intravenous. Particulars: in vivo, read-out: beta t1/2 (converted). In short, it runs like this:
as §1

In data set [19] the test system is Klebsiella pneumoniae. Description: Antimicrobial activity against tetracycline-susceptible Klebsiella pneumoniae isolate 109 by CLSI dilution method. It counts as functional. In short, it runs like this: as §2
The test system of data set [20] is Enterobacter cloacae. Put plainly: Antimicrobial activity against tetracycline-susceptible Enterobacter cloacae isolate 108 by CLSI dilution method. Type of data set: functional. In short, it runs like this:
as §2

In data set [21] the test system is Streptococcus pneumoniae. Put plainly: Antimicrobial activity against tetracycline-resistant Streptococcus pneumoniae isolate 160 harboring tetM gene by CLSI dilution method. It counts as functional.
In data set [22] the test system is Pseudomonas aeruginosa. Description: Antimicrobial activity against tetracycline-susceptible Pseudomonas aeruginosa isolate 111 by CLSI dilution method. It counts as functional. In short, it runs like this: as §2
For data set [23], the system named is Staphylococcus aureus. Description: Antimicrobial activity against tetracycline-susceptible Staphylococcus aureus Smith isolate 100 by CLSI dilution method. It counts as functional.

As usually defined, the clearance is a measure of how efficiently the substance is removed, as volume per time. Low values mean a low capacity for elimination, high ones a high capacity for elimination. Broadly, the AUC(0-inf) is total exposure, with the tail of the curve extrapolated. The low end stands for less exposure, the high end for more exposure. The term MIC denotes the smallest concentration in the dilution series that meets the test's criterion for growth inhibition. A higher MIC goes with a need for much substance. For orientation: Cmax means the peak of the concentration-time curve. With `CN(C)[C@@H]1C(O)=C(C(N)=O)C(=O)[C@@]2(O)C(O)=C3C(=O)c4c(cc5ccc(CN6CC(F)C6)cc5c4O)C[C@H]3C[C@@H]12`, the ED50 is 0.36 mg/kg in data set [1] and 12.2 mg/kg in data set [13]. The compound also gave a clearance in [2] of 4.82 mL/min/kg. In [3], this compound gave an AUC(0-inf) of 3460 ng·h/mL. The MIC in data set [4] was 16 µg/mL (≈ 29 µM); in data set [5] it was 2 µg/mL (≈ 3.63 µM); in [6], 8 µg/mL (≈ 14.5 µM); in data set [8], 2 µg/mL (≈ 3.63 µM); in data set [11], 0.125 µg/mL (≈ 0.227 µM); in data set [12], 1 µg/mL (≈ 1.81 µM). The MIC was determined as 0.5 µg/mL (≈ 0.907 µM) in [14]; 2 µg/mL (≈ 3.63 µM) in [15]; 0.5 µg/mL (≈ 0.907 µM) in [16]; 0.5 µg/mL (≈ 0.907 µM) in [17]; 8 µg/mL (≈ 14.5 µM) in data set [19]; 8 µg/mL (≈ 14.5 µM) in data set [20]. Also, the MIC in [21] is 0.25 µg/mL (≈ 0.453 µM); in [22], above 32 µg/mL. Further, the Vd in data set [7] was 1.4 L/kg. In data set [9], this compound returned a Cmax of 814 ng/mL. In [10], this compound yielded an F of 18%. Also, in data set [18], the half-life was 3.35 h.
Consider `COc1c2c(c(O)c3cc(CN4CCC4)ccc13)C(=O)C1=C(O)[C@]3(O)C(=O)C(C(N)=O)=C(O)[C@@H](N(C)C)[C@@H]3C[C@@H]1C2`, for which the ED50 was 0.36 mg/kg in data set [1] and above 20 mg/kg in [13]. The compound also had a clearance in [2] of 10.2 mL/min/kg. This compound also showed an AUC(0-inf) in data set [3] of 1650 ng·h/mL. The MIC in data set [4] was determined as 8 µg/mL (≈ 14.2 µM); in data set [5], 1 µg/mL (≈ 1.77 µM); in data set [6], 8 µg/mL (≈ 14.2 µM); in data set [8] it was 0.5 µg/mL (≈ 0.887 µM); in data set [11], 0.0156 µg/mL (≈ 0.0277 µM); in data set [12], 1 µg/mL (≈ 1.77 µM). Also, the MIC in data set [14] was 0.0625 µg/mL (≈ 0.111 µM); in data set [15], 0.25 µg/mL (≈ 0.444 µM); in [16], 0.0625 µg/mL (≈ 0.111 µM); in data set [17], 0.0625 µg/mL (≈ 0.111 µM); in data set [23] it was 0.0625 µg/mL (≈ 0.111 µM); in data set [19], 1 µg/mL (≈ 1.77 µM). Besides, the MIC came to 1 µg/mL (≈ 1.77 µM) in [20], 0.0625 µg/mL (≈ 0.111 µM) in [21] and 32 µg/mL (≈ 56.8 µM) in data set [22]. In data set [7], the Vd worked out at 4.65 L/kg. In data set [9], this compound had a Cmax of 618 ng/mL. In addition, in data set [18], the half-life is 5.26 h.
With `CC(C)CNCc1ccc2cc3c(c(O)c2c1)C(=O)C1=C(O)[C@]2(O)C(=O)C(C(N)=O)=C(O)[C@@H](N(C)C)[C@@H]2C[C@@H]1C3`, in [1], the ED50 stood at 0.62 mg/kg. Also, the clearance in data set [2] turned out to be 6.22 mL/min/kg. The compound further had an AUC(0-inf) in data set [3] of 2680 ng·h/mL. Moreover, the MIC was 4 µg/mL (≈ 7.28 µM) in data set [4]; 4 µg/mL (≈ 7.28 µM) in data set [5]; 4 µg/mL (≈ 7.28 µM) in [6]; 4 µg/mL (≈ 7.28 µM) in data set [8]; 0.0156 µg/mL (≈ 0.0284 µM) in [11]; 0.5 µg/mL (≈ 0.91 µM) in [12]. Also, the MIC in [14] was found to be 0.25 µg/mL (≈ 0.455 µM); in [15], 1 µg/mL (≈ 1.82 µM); in data set [16] it was 0.5 µg/mL (≈ 0.91 µM); in data set [17], 0.25 µg/mL (≈ 0.455 µM); in data set [23] it was 1 µg/mL (≈ 1.82 µM); in [19], 4 µg/mL (≈ 7.28 µM). The MIC in data set [20] was 2 µg/mL (≈ 3.64 µM); in data set [21], 0.25 µg/mL (≈ 0.455 µM); in data set [22] it was 32 µg/mL (≈ 58.2 µM). In addition, the Vd in [7] came to 3.16 L/kg. The Cmax in [9] was 891 ng/mL. The same compound had a F in data set [10] of 1.9%. Further, the half-life in data set [18] is 5.87 h.
As to `COCCNCc1ccc2cc3c(c(O)c2c1)C(=O)C1=C(O)[C@]2(O)C(=O)C(C(N)=O)=C(O)[C@@H](N(C)C)[C@@H]2C[C@@H]1C3`, the ED50 in data set [1] was 0.43 mg/kg. The compound further came in with a clearance in data set [2] of 8.43 mL/min/kg. This compound also showed an AUC(0-inf) in data set [3] of 1980 ng·h/mL. Moreover, the MIC in [4] amounted to 8 µg/mL (≈ 14.5 µM); in data set [5] it was 8 µg/mL (≈ 14.5 µM); in data set [6] it was 8 µg/mL (≈ 14.5 µM); in data set [8], 4 µg/mL (≈ 7.25 µM); in data set [11], 0.0156 µg/mL (≈ 0.0283 µM); in [12] it was 1 µg/mL (≈ 1.81 µM). The MIC worked out at 0.25 µg/mL (≈ 0.453 µM) in data set [14]; 1 µg/mL (≈ 1.81 µM) in [15]; 0.5 µg/mL (≈ 0.906 µM) in data set [16]; 0.5 µg/mL (≈ 0.906 µM) in [17]; 1 µg/mL (≈ 1.81 µM) in data set [23]; 4 µg/mL (≈ 7.25 µM) in [19]. The MIC in [20] was 2 µg/mL (≈ 3.63 µM); in [21], 0.5 µg/mL (≈ 0.906 µM); in data set [22], 32 µg/mL (≈ 58 µM). In addition, the Vd in data set [7] was determined as 3.78 L/kg. The Cmax in data set [9] worked out at 633 ng/mL. Also, the F in data set [10] worked out at 2.8%. The half-life in [18] was 5.19 h.
Consider `CN(C)[C@@H]1C(O)=C(C(N)=O)C(=O)[C@@]2(O)C(O)=C3C(=O)c4c(O)cccc4[C@@](C)(O)[C@H]3C[C@@H]12` [TETRACYCLINE], for which the ED50 is 0.35 mg/kg in data set [1] and 8.1 mg/kg in [13]. This compound returned a Cmax in data set [9] of 583 ng/mL. Also, the MIC in data set [23] came to 0.25 µg/mL (≈ 0.563 µM).
